Data reported in ChEMBL document CHEMBL1800047, “Design and synthesis of cyclic sulfonamides and sulfamates as new calcium sensing receptor agonists” (Bioorg Med Chem Lett, 2010).
Residue numbers refer to the chain shown, from its start.

Legend:
Format in all cases: functional, cell-based
[1] = biological target: T1, Extracellular calcium-sensing receptor (Rattus norvegicus) (UniProt P48442); assay: Agonist activity at rat CaSR expressed in CHO cells assessed as increase of calcium-induced inositol phosphate accumulation at 10 uM after 24 hrs by HTRF assay relative to calcium
T1 sequence (whole entry): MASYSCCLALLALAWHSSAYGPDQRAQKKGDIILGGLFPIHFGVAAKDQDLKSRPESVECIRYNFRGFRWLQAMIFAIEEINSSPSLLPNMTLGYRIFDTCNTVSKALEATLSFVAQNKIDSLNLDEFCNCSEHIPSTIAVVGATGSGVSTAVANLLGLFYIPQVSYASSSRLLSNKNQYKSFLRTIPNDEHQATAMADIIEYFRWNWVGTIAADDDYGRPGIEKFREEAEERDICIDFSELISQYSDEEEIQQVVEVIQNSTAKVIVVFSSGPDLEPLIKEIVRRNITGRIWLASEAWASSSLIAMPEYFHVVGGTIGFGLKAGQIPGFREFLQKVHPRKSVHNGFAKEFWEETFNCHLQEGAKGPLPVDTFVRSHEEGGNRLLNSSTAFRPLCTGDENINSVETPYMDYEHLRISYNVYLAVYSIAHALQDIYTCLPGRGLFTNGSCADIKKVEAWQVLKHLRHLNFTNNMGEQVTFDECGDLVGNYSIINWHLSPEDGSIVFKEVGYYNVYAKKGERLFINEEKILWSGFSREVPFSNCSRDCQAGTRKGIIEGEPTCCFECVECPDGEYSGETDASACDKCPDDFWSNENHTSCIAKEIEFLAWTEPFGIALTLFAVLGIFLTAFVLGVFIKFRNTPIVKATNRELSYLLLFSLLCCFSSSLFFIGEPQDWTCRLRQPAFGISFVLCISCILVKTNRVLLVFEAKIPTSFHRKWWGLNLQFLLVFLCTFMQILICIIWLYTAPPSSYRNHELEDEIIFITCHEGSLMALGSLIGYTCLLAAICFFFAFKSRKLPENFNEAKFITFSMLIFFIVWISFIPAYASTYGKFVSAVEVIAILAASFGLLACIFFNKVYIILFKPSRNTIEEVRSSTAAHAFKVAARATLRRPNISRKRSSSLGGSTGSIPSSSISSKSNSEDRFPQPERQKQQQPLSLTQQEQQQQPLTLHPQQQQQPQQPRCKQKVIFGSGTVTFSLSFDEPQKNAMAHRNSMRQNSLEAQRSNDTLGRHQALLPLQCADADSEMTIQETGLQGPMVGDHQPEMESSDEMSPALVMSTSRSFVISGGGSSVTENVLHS
Method in brief: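 CHO cells stably expressing rat brain CaSR are grown in Ham's F-12 (0.3 mM Ca²⁺, 0.6 mM Mg²⁺) and seeded at 4 × 10⁴ cells/well. IP-One HTRF runs 24 h later: 10 min preincubation at 37 °C, then 10 µM compound (from 10 mM DMSO stock) with 3 mM Ca²⁺, 30 min at 37 °C. Values are % of 10 mM Ca²⁺ stimulation, mean with S.E.M.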

[2] = test system: T2, Extracellular calcium-sensing receptor (Homo sapiens), P41180 [E837A]; assay: Agonist activity at human CaSR E837A mutant expressed in HEK293 cells assessed as increase of calcium-induced inositol phosphate accumulation at 10 uM after 48 hrs by HTRF assay relative to calcium
T2 sequence (whole entry): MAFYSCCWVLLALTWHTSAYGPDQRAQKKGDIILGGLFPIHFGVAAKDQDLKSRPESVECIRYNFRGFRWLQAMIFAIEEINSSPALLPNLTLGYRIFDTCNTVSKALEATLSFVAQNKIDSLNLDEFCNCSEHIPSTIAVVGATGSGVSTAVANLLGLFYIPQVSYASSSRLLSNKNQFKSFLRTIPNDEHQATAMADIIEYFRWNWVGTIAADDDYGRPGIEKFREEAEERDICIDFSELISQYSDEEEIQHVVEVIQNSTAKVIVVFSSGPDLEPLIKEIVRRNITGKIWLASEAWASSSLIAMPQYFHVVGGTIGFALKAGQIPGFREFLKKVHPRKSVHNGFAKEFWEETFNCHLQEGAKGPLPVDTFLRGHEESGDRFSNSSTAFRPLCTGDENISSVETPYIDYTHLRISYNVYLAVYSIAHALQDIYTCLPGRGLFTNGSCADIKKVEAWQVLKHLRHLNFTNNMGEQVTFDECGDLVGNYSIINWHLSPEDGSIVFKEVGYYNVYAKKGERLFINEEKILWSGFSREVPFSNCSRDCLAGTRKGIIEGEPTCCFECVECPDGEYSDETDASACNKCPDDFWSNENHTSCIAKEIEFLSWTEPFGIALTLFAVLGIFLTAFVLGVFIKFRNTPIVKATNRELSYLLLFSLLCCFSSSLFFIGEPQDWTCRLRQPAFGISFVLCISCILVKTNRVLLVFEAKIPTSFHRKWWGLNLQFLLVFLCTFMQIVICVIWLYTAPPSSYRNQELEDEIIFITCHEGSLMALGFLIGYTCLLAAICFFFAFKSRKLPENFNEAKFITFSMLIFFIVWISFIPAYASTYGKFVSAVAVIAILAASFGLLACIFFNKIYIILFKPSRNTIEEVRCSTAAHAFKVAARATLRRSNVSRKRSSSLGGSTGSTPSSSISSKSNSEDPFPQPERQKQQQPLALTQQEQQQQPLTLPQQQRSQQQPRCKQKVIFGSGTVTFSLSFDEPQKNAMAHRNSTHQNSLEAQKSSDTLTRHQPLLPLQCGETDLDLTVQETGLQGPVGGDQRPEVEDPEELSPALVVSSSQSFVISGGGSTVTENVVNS
Method in brief: (§1)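 Wild-type or E837A mutant hCaSR (pcDNA3) transiently transfected into HEK293 cells (10⁷ cells, electroporation). Cells are plated on poly-D-lysine and assayed 48 h later. The assay uses a 10 min preincubation at 37 °C, then compound plus 3 mM Ca²⁺ for 30 min at 37 °C. IP-One HTRF read-out is 620/665 nm after 337 nm excitation. Values are % of 10 mM Ca²⁺ response, mean with S.E.M.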

[3] = biological target: T3, Extracellular calcium-sensing receptor (Homo sapiens) (UniProt P41180); assay: Agonist activity at human CaSR expressed in HEK293 cells assessed as increase of calcium-induced inositol phosphate accumulation at 10 uM after 48 hrs by HTRF assay relative to calcium; method in brief: as §1
T3 sequence (whole entry): T2 sequence (whole entry) with A837E, Q1011E

SMILES	Activity [1] [%]	Activity [2] [%]	Activity [3] [%]
C[C@@H](NCC1Cc2ccccc2OS(=O)(=O)N1)c1cccc2ccccc12 (single isomer, unassigned; diastereomer 1)	85	51	75
C[C@@H](NC1CNS(=O)(=O)Oc2ccccc2C1)c1cccc2ccccc12 (single isomer, unassigned; diastereomer 1)	67	1	67
C[C@@H](NC[C@H]1NS(=O)(=O)c2ccccc2-c2ccccc21)c1cccc2ccccc12	29	–	–
C[C@@H](NCc1cc2ccccc2[nH]1)c1cccc2ccccc12	95	41	94
C[C@@H](NC[C@@H]1NS(=O)(=O)c2ccccc2-c2ccccc21)c1cccc2ccccc12	19	–	–
C[C@@H](NCC1Cc2ccccc2OS(=O)(=O)N1)c1cccc2ccccc12 (single isomer, unassigned; diastereomer 2)	76	27	65
C[C@@H](NC1CNS(=O)(=O)Oc2ccccc2C1)c1cccc2ccccc12 (single isomer, unassigned; diastereomer 2)	17	1	2
C[C@@H](NCC1CCc2ccccc2S(=O)(=O)N1)c1cccc2ccccc12 (single isomer, unassigned; diastereomer 1)	75	3	70

Now from value to compound:

Activity [1] [%]	Activity [2] [%]	Activity [3] [%]	SMILES
39	11	51	C[C@@H](NCC1NS(=O)(=O)c2ccccc21)c1cccc2ccccc12 (single isomer, unassigned; diastereomer 2)
30	–	–	C[C@@H](N[C@H]1CNS(=O)(=O)c2ccccc21)c1cccc2ccccc12
69	10	64	C[C@@H](NCC1Cc2ccccc2S(=O)(=O)N1)c1cccc2ccccc12 (single isomer, unassigned; diastereomer 2)
57	11	58	C[C@@H](NCC1NS(=O)(=O)c2ccccc21)c1cccc2ccccc12 (single isomer, unassigned; diastereomer 1)
71	22	73	C[C@@H](NCC1Cc2ccccc2S(=O)(=O)N1)c1cccc2ccccc12 (single isomer, unassigned; diastereomer 1)
13	–	–	C[C@@H](N[C@@H]1CNS(=O)(=O)c2ccccc21)c1cccc2ccccc12
37	1	40	C[C@@H](NCC1CCc2ccccc2S(=O)(=O)N1)c1cccc2ccccc12 (single isomer, unassigned; diastereomer 2)
